inhibition, Ki and IC50 data for 17 compounds are collected here from ChEMBL document CHEMBL1130275, “Novel N-substituted 3 alpha-[bis(4'-fluorophenyl)methoxy]tropane analogues: selective ligands for the dopamine transporter” (J Med Chem, 1997).

Experiment [1] deals with Sodium-dependent dopamine transporter (Rattus norvegicus) (UniProt P23977). Briefly: Inhibition of binding of [3H]WIN-35 428 to dopamine transporter (in rat caudate putamen) by 10 uM of compound. Type of experiment: tissue-based.
Sodium-dependent dopamine transporter (Rattus norvegicus), sequence (P23977 whole entry): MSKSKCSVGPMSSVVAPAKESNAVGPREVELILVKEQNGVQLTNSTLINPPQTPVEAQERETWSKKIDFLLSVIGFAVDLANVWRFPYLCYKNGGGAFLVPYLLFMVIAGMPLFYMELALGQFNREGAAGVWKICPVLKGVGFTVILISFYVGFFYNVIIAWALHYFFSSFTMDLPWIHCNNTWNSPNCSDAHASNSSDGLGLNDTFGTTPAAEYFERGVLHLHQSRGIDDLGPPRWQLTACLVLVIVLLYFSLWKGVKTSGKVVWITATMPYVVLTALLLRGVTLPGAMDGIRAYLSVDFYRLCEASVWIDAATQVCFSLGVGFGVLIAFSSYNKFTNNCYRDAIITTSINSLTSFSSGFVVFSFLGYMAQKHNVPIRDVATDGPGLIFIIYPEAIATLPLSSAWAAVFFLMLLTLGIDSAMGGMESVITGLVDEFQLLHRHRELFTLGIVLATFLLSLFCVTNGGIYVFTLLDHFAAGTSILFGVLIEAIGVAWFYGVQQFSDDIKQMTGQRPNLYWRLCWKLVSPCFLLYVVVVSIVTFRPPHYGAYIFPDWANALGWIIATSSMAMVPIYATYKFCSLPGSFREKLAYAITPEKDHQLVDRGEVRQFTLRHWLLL
Experiment [2] addresses T1, Sodium-dependent dopamine transporter (Rattus norvegicus, UniProt P23977). Briefly: Displacement of [3H]WIN-35 428 from the dopamine transporter in rat caudate putamen. The class given is tissue-based. Summed up:
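Rat caudate putamen membranes washed in Krebs-HEPES pH 7.4, 0.5% w/v final. Filtration through BSA-soaked GF/B. Compounds run at 0.01 nM–100 μM, three experiments in triplicate. Ki derived by LIGAND nonlinear fitting of two-site binding.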

For experiment [3], the target named is T2, Muscarinic acetylcholine receptor M1 (Rattus norvegicus, UniProt P08482).
T2 sequence (P08482 whole entry): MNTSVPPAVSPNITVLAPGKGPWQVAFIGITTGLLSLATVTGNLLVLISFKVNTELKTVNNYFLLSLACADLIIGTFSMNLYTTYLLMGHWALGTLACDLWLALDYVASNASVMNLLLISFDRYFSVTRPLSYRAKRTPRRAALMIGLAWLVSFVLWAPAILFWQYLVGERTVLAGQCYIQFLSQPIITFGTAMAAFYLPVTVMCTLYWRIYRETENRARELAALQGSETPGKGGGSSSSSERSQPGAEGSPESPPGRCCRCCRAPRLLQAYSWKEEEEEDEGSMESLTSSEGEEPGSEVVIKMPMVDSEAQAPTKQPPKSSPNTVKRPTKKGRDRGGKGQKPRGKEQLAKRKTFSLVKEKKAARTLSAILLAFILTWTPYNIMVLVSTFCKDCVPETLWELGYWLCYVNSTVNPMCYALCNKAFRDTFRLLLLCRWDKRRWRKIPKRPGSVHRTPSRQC
In words: Binding affinity against Muscarinic acetylcholine receptor M1 sites of rat. In outline:
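Whole rat brain minus cerebellum, membranes made by two-step centrifugation and resuspended in 10 mM Tris pH 7.4. Assay buffer is 10 mM Tris-HCl with 5 mM MgCl2. Membrane is preincubated 5 min with the compound, then [3H]pirenzepine 3 nM final is added for 1 h at 37 °C. Filtration through PEI-soaked GF/B. Compounds run at 0.01 nM–100 μM, ≥3 independent experiments in triplicate.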

Experiment [4] has as its target T3, Sodium-dependent noradrenaline transporter (Homo sapiens, UniProt P23975). In words: (§1) Compound was evaluated for binding to Norepinephrine Transporter (NET) using [3H]desmethylimipramine as radioligand. In outline:
(§2)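 Binding data supplied by an outside contract lab using published methods. SERT: [3H]citalopram, 0.7 nM final. NET: [3H]desmethylimipramine, 3.0 nM final.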

Experiment [5] deals with T1, Sodium-dependent dopamine transporter. Briefly: In vitro inhibition of dopamine uptake in rat tissue, was determined using [3H]DAU as radioligand. Summed up:
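Rat caudate putamen slices (225 μm, cross-chopped) in oxygenated Krebs-HEPES at 37 °C. Stopped with ice-cold buffer and filtration. Accumulated label extracted with methanol/HCl and counted; filter blank subtracted. IC50 taken from the linear portion of the concentration–response curve by regression.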

For experiment [6], the target named is Sodium-dependent serotonin transporter (Rattus norvegicus, UniProt P31652). In words: (§3) Compound is evaluated for binding to Serotonin transporter using [3H]citalopram as radioligand in rat brain. The class given is tissue-based. In outline: as §2
Sodium-dependent serotonin transporter, sequence (P31652 whole entry): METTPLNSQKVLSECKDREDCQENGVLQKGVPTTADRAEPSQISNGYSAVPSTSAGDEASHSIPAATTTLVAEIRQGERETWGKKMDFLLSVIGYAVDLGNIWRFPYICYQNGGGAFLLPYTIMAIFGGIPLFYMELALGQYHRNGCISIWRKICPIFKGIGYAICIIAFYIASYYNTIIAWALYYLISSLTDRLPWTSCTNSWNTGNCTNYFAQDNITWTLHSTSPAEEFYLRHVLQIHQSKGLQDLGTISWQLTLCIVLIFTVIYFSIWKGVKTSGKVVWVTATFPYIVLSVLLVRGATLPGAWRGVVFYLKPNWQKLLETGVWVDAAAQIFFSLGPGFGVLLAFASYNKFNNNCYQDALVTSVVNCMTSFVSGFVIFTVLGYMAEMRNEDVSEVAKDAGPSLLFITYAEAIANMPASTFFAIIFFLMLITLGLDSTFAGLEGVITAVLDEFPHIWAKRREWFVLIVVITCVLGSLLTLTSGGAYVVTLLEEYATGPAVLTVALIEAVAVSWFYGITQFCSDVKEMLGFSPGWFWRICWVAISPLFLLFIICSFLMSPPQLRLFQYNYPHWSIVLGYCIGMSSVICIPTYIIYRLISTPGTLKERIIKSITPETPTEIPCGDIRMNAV
The target in experiment [7] is T3, Sodium-dependent noradrenaline transporter. The description is as §1. To be noted: concentration not given here. In outline:
as §2

For experiment [8], the target named is Sodium-dependent serotonin transporter (Rattus norvegicus) (UniProt P31652). The experiment is described as §3. To be noted: concentration not given here. Type of experiment: tissue-based. In outline:
as §2

For experiment [9], the target named is T3, Sodium-dependent noradrenaline transporter. In words: Compound was evaluated for binding to Norepinephrine Transporter (NET). In outline:
as §2

pIC50, pKi: −log10 of the molar value. A value given as a limit tells only on which side of the number the result lay.

Sodium-dependent serotonin transporter (Rattus norvegicus), sequence (P31652 whole entry): as above
T3 sequence (P23975 whole entry): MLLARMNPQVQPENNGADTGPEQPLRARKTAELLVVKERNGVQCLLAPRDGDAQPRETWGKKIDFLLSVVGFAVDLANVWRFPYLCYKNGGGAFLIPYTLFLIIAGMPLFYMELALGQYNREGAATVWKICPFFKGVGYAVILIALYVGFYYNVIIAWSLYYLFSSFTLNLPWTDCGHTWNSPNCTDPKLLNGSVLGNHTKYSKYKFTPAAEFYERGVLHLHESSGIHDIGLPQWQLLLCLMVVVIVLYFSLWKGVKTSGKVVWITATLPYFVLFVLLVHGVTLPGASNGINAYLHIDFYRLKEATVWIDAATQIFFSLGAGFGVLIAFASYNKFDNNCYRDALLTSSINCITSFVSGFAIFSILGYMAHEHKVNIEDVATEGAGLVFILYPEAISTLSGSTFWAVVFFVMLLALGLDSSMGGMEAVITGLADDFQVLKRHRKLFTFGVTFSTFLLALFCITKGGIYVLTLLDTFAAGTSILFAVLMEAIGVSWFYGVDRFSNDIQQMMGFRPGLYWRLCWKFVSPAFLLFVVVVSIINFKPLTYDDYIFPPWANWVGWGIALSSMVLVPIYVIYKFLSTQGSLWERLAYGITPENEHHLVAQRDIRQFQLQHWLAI
T1 sequence (P23977 whole entry): as the sequence (P23977 whole entry) above

Compound `CS(=O)(=O)N1C2CCC1CC(OC(c1ccc(F)cc1)c1ccc(F)cc1)C2` (configuration not stated) showed an inhibition in experiment [1] of 18%.
With `Fc1ccc(CCCN2C3CCC2CC(OC(c2ccc(F)cc2)c2ccc(F)cc2)C3)cc1` (configuration not stated), the negative-log Ki (pKi) in experiment [2] is 7.22.
As for `CCCCN1C2CCC1CC(OC(c1ccc(F)cc1)c1ccc(F)cc1)C2` (configuration not stated), the pKi was 7.61 in experiment [2], 6.60 in experiment [3], 5.88 in [4] and 5.76 in experiment [6]. The negative logarithm of the IC50 (pIC50) in [5] is 6.43.
Take `C[N+]1(C)[C@@H]2CC[C@H]1C[C@@H](OC(c1ccc(F)cc1)c1ccc(F)cc1)C2`: the pKi in experiment [2] is 6.97; in experiment [3], 7.54. The inhibition in experiment [7] worked out at 38%; in experiment [8], 79%. The compound further showed a pIC50 in experiment [5] of 6.89.
In turn, `O=[N+]([O-])c1ccc(-c2ccc(COCCN3C4CCC3CC(OC(c3ccc(F)cc3)c3ccc(F)cc3)C4)cc2)cc1` (configuration not stated) showed a pKi in [2] of 7.24.
For `Fc1ccc(C(OC2CC3CCC(C2)N3)c2ccc(F)cc2)cc1` (configuration not stated), the pKi was 7.95 in [2], 6.81 in experiment [3], 5.68 in experiment [6] and below 5.10 in experiment [9]. Also, in experiment [5], the pIC50 is 8.01.
For the compound `CC(=O)N1C2CCC1CC(OC(c1ccc(F)cc1)c1ccc(F)cc1)C2` (configuration not stated), the negative logarithm of the Ki (pKi) in experiment [2] is 5.63. Besides, the values for the inhibition in experiment [7] and in [8] were 8.5% and 1.3%, respectively. This compound showed a pIC50 in [5] of 5.34.
On to `C=CCN1C2CCC1CC(OC(c1ccc(F)cc1)c1ccc(F)cc1)C2` (configuration not stated), for which the negative logarithm of the Ki (pKi) in [2] was 7.52; in [3], 6.90; in [4] it was 5.23; in [6], 5.84. The pIC50 in experiment [5] is 7.85.
With `CN1C2CCC1CC(OC(c1ccc(F)cc1)c1ccc(F)cc1)C2` (configuration not stated) [DIFLUOROBENZTROPINE], the results for the pKi in experiment [4] and in [6] were below 5.07 and 5.61, respectively.
In the case of `Fc1ccc(C(OC2CC3CCC(C2)N3Cc2ccccc2)c2ccc(F)cc2)cc1` (configuration not stated), the pKi is 7.09 in experiment [2], 6.11 in experiment [3] and 5.68 in [4]. This compound also showed a negative-log IC50 (pIC50) in experiment [5] of 6.54. The compound further showed an inhibition in [8] of 74%.
With `O=CN1C2CCC1CC(OC(c1ccc(F)cc1)c1ccc(F)cc1)C2` (configuration not stated), the negative-log Ki (pKi) is 5.69 in experiment [2] and 4.91 in experiment [3]. Further, the inhibition in experiment [7] came to 29.4%; in experiment [8] it was 1.6%. In experiment [5], the negative-log IC50 (pIC50) was 5.27.
In [1], `Cc1ccc(S(=O)(=O)N2C3CCC2CC(OC(c2ccc(F)cc2)c2ccc(F)cc2)C3)cc1` (configuration not stated) displayed an inhibition of 0%.
As for `Fc1ccc(CN2C3CCC2CC(OC(c2ccc(F)cc2)c2ccc(F)cc2)C3)cc1` (configuration not stated), the pKi is 7.02 in experiment [2] and 6.21 in [3]. In addition, the inhibition in experiment [7] stood at 60%. In [5], the pIC50 was 6.70.
Take `O=[N+]([O-])c1ccc(CCCCN2[C@@H]3CC[C@H]2C[C@@H](OC(c2ccc(F)cc2)c2ccc(F)cc2)C3)cc1`: the negative logarithm of the Ki (pKi) in experiment [2] is 7.69. In [5], this compound gave a pIC50 of 6.19.
Consider `Fc1ccc(C(OC2CC3CCC(C2)N3CCCc2ccccc2)c2ccc(F)cc2)cc1` (configuration not stated), for which the pKi is 7.38 in experiment [2], 6.87 in [3], 5.45 in experiment [4] and 6.43 in experiment [6]. Moreover, in [5], the pIC50 is 6.64.
In turn, `Fc1ccc(C(OCCN2C3CCC2CC(OC(c2ccc(F)cc2)c2ccc(F)cc2)C3)c2ccc(F)cc2)cc1` (configuration not stated) had a negative-log Ki (pKi) in [2] of 6.20.
Take `Fc1ccc(C(OC2CC3CCC(C2)N3CC2CC2)c2ccc(F)cc2)cc1` (configuration not stated): the negative logarithm of the Ki (pKi) in experiment [2] was 7.49; in experiment [3], 6.87; in experiment [4], 5.32; in experiment [6], 5.92. Further, the pIC50 in experiment [5] is 6.74.
